This is an account of results in article PMC2077835 (Drug metabolism and disposition: the biological fate of …, 2006).

The test system of series [1] is M1 formation by human liver microsomes. Description: Chemical inhibition of M1 formation by HLMs. It is filed as biochemical.
The target in a further series is T1, recombinant CYP4F2 (Homo sapiens, UniProt P78329).
T1 sequence (P78329 5-520): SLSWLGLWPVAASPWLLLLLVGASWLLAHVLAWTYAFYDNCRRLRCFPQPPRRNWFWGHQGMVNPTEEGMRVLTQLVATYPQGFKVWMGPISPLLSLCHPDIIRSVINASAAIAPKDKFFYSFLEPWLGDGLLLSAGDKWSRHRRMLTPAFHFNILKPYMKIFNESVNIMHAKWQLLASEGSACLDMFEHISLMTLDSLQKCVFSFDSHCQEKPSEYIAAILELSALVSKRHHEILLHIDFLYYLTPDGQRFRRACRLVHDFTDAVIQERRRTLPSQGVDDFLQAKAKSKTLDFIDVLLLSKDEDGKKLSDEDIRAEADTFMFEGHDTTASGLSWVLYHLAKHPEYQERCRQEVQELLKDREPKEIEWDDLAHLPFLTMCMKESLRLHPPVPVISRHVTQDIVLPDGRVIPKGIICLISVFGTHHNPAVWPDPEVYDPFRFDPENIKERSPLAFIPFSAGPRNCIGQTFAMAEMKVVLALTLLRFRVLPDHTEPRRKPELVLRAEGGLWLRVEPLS
The series can be described thus: Chemical inhibition of M1 formation by recombinant CYP4F2. It is filed as biochemical.

For another series, the target named is T2, recombinant CYP4F3B (Homo sapiens, UniProt Q08477).
T2 sequence (Q08477 1-520 isoform Q08477-2): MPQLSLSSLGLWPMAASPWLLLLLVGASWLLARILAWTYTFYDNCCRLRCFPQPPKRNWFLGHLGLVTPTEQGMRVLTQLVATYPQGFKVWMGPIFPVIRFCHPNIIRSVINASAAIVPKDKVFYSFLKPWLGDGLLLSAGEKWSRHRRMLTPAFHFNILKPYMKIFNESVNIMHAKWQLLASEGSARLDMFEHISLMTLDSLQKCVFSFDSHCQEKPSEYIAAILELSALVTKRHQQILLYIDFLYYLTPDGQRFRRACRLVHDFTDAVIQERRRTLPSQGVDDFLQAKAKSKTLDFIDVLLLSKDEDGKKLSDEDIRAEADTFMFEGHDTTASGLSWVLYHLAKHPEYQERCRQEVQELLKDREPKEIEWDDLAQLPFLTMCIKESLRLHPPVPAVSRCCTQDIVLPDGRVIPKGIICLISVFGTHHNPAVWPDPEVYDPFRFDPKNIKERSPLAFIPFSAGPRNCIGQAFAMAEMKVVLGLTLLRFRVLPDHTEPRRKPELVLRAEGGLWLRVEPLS
Description: Chemical inhibition of M1 formation by recombinant CYP4F3B. The series is classed as biochemical.

Series [2] concerns the target T3, CYP2J2 (Homo sapiens, UniProt P51589).
T3 sequence (P51589 1-502): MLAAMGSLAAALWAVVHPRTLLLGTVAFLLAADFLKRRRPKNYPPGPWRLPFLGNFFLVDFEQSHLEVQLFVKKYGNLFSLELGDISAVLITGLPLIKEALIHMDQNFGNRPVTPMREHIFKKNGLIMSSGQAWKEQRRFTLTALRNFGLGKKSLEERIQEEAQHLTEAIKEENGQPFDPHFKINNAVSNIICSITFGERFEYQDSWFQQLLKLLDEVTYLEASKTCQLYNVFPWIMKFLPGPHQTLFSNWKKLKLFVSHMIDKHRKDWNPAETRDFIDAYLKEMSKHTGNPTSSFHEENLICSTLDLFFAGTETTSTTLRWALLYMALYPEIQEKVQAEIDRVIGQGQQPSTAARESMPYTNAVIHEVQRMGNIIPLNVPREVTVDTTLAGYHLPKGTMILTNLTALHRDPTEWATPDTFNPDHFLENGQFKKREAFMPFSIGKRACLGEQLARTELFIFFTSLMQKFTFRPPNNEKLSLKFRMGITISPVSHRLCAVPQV
The series can be described thus: Chemical inhibition of M1 formation by recombinant CYP2J2. It is filed as biochemical.

A short description of series [3]: Incubation of DB289 with pooled human liver microsomes. The series is classed as in vitro ADME. The conditions noted are these: 15 μM DB289, 0.2 mg/ml HLMs, 0-120 min. In short, it runs like this: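 Pooled liver microsomes (50 donors, mixed gender) at 0.2 mg/ml with 15 μM substrate in a 1 ml mix, equilibrated 5 min at 37°C, then started with NADPH. Aliquots taken at 0, 5, 15, 30 and 120 min into ice-cold acetonitrile. LC/UV at 359 nm against an external 0.1–15 μM calibration; metabolites identified by retention time versus synthetic standards. Single determination; controls lacked NADPH, protein or substrate.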

The conditions of series [4]: HLMs, ref Zimmerlin and Patten (2000), cited from earlier work.
Series [5] relates to CYP2J2. The settings on record: ref Hashizume et al. (2002); cited from earlier work.
Setting [6] is: 0.2 μM and 1 μM, 10 pmol/ml P450, 3 μM DB289.
Where [7] appears, read: read-out: inhibition of M1 formation.
Where [8] appears, read: 100 μM inhibitor, 10 pmol/ml P450, 3 μM DB289.

Structures are written as SMILES.

`C#CCCCCCCCCCCCCCCCC(=O)O` [17-ODYA, 17-Octadecynoic acid]: the “inhibition of M1 formation” value in series [1] (1 μM inhibitor, 15 min preincubation, 0.2 mg/ml HLM, 3 μM DB289) is reported as 39%; in series [1] (10 μM inhibitor, 15 min preincubation, 0.2 mg/ml HLM, 3 μM DB289) it was 84%. The “activation of M1 formation at low concentrations” value was “activation was not observed” on recombinant CYP4F2 (setting [6]), “appeared to activate” on recombinant CYP4F3B (setting [6]) and “activation was not observed” on CYP2J2 [2] (setting [6]).
As for `Nn1nnc2ccccc21` [ABT, 1-aminobenzotriazole], in series [1] (100 μM inhibitor, 15 min preincubation, 0.2 mg/ml HLM, 3 μM DB289, 5 min), the “inhibition of M1 formation relative to control” value amounted to 86%.
Take `N=C(N)c1ccc(-c2ccc(-c3ccc(C(=N)N)cc3)o2)cc1` [DB75, 2,5-bis(4-amidinophenyl) furan]: the “concentration of metabolite formed from DB289” value in series [3] is “below the lower level of quantification”.
A word on the Km: it is the concentration of substrate that gives half-maximal velocity. For the compound `CCCCCCCCc1ccc(CCC(N)(CO)CO)cc1` [FTY720, 2-amino-2-[2-(4-octylphenyl)ethyl]-1,3-propanediol], in series [4], the “Vmax of ω-hydroxylation” value is given as 1850 pmol/min/mg protein. Further, the Km in series [4] (read-out: apparent Km of ω-hydroxylation) is 180 µM.
By inhibition is commonly meant the drop in the measured response relative to a control, in per cent. With `CCCCc1ccc(N=CNO)c(C)c1` [HET0016, N-hydroxy-N′-(4-n-butyl-2-methylphenyl)formamidine], the “inhibition of M1 formation” value in series [1] (0.1 μM inhibitor, 0.2 mg/ml HLM, 3 μM DB289) came out at 78%; in series [1] (0.5 μM inhibitor, 0.2 mg/ml HLM, 3 μM DB289) it was 95%. The inhibition at 0.02 µM on recombinant CYP4F2 (setting [7]) is 82%; at recombinant CYP4F3B (setting [7]), 79%.
For the compound `CCCCC/C=C\C/C=C\C/C=C\C/C=C\CCCC(=O)O` [arachidonic acid], the “inhibition of M1 formation” value is recorded as 60% in series [1] (500 μM inhibitor, 0.2 mg/ml HLM, 3 μM DB289); “no effect” in series [1] (inhibitor up to 100 μM, 0.2 mg/ml HLM, 3 μM DB289); “potently inhibited” at recombinant CYP4F2 (setting [8]); “potently inhibited” at recombinant CYP4F3B (setting [8]).
On to `CC(C)(C)c1ccc(C(=O)CCCN2CCC(OC(c3ccccc3)c3ccccc3)CC2)cc1` [ebastine], for which, in the series with CYP2J2 [5], the Michaelis-Menten constant (Km) was 1.3 µM.
As to `CC(=O)N1CCN(c2ccc(OCC3COC(Cn4ccnc4)(c4ccc(Cl)cc4Cl)O3)cc2)CC1` (stereo not shown) [ketoconazole], the “inhibition of M1 formation” value in series [1] (3 μM inhibitor, 0.2 mg/ml HLM, 3 μM DB289, 5 min, Fig. 4) is recorded as 61%; in series [1] (3 μM inhibitor, 0.2 mg/ml pooled HLMs (different lot), 3 μM DB289, 5 min, Fig. 8), roughly 43%; on recombinant CYP4F3B (3 μM inhibitor, 10 pmol/ml P450, 3 μM DB289, 15 min) it was “no effect”. For the same compound, at recombinant CYP4F2 (setting [7]), the inhibition at 3 µM was found to be 87%. At CYP2J2 [2] (human, recombinant CYP2J2, pH 7.4, probe DB289 (3 μM), conversion to M1), the inhibition at 5 min, 3 μM turned out to be 93%.
For `CO[C@H]1C[C@H](O[C@H]2[C@H](C)[C@@H](O[C@@H]3O[C@H](C)C[C@H](N(C)C)[C@H]3OC(C)=O)[C@@H](C)C[C@@]3(CO3)C(=O)[C@H](C)[C@@H](OC(C)=O)[C@@H](C)[C@@H](C)OC(=O)[C@@H]2C)O[C@@H](C)[C@@H]1OC(C)=O` [troleandomycin], in series [1] (50 or 100 μM inhibitor, 0.2 mg/ml HLM, 3 μM DB289), the “inhibition of M1 formation” value is “did not inhibit”.
Turning to `O=c1cc(-c2ccccc2)oc2c1ccc1ccccc12` [α-naphthoflavone], the “inhibition of M1 formation” value in series [1] (1 μM inhibitor, 0.2 mg/ml HLM, 3 μM DB289, 5 min) is recorded as “negligible inhibition”.
